From PMC4719142 (ACS Chemical Biology, 2015)

Tests used:
L363 cells = assay: Cell viability; type: cell-based, Human; settings: L363, 72 h treatment, four replicates ± SEM
Procedure, shortened: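 MTS viability run in quadruplicate at the stated times and doses. Lines were grown in RPMI-1640 with 2 mM L-glutamine, 10% FBS and penicillin/streptomycin at 37 °C, 5% CO2. MTS reagent was added directly for 90 min at 37 °C. Formazan absorbance was read at 500 nm. Viability was normalised to DMSO-treated wells.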

several other cell lines = settings: literature values across several other cell lines ref 33, 34; cited from earlier work

Structure (SMILES): CN(C)c1ccc(Nc2c3ccc(NC(=O)CCN4CCCC4)cc3nc3cc(NC(=O)CCN4CCCC4)ccc23)cc1 [BRACO-19]
- IC50 (L363 cells): 15.3 ± 4.3 µM
- IC50 (several other cell lines): 1 to 13 µM
